In ChEMBL document CHEMBL3085708, “Identification and profiling of 3,5-dimethyl-isoxazole-4-carboxylic acid [2-methyl-4-((2S,3'S)-2-methyl-[1,3']bipyrrolidinyl-1'-yl)phenyl] amide as histamine H(3) receptor antagonist for the treatment of depression” (Bioorg Med Chem Lett, 2013):
Calls of active or inactive are those of the source. The rule behind the calls is not given here.

Legend:
[1] = Dissociation constant, pKa of the compound; format: physicochemical
[2] = system: Rattus norvegicus; experiment: Antidepression-like activity in rat assessed as decrease in immobility time at 60 mg/kg, po by forced swimming test; format: functional, organism-based; design: dose 60 mg/kg
Outline: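 Rat forced-swim test, immobility time as read-out. Test agent given po in MC/0.6% + H2O at 1, 3 and 10 mg/kg; imipramine reference at 60 mg/kg po.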

[3] = target: Histamine receptor H3 (Macaca mulatta, UniProt Q865E1); experiment: Displacement of [3H]N-alpha-methylhistamine from recombinant rhesus monkey histamine H3 receptor transfected in CHO cells after 1 hr by scintillation counting analysis; format: cell-based
Outline: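 Membranes from CHO cells stably expressing recombinant rhesus monkey H3 receptor; displacement of [3H]N-α-methyl-histamine, reported as Ki.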

Histamine receptor H3, sequence (Q865E1 whole entry): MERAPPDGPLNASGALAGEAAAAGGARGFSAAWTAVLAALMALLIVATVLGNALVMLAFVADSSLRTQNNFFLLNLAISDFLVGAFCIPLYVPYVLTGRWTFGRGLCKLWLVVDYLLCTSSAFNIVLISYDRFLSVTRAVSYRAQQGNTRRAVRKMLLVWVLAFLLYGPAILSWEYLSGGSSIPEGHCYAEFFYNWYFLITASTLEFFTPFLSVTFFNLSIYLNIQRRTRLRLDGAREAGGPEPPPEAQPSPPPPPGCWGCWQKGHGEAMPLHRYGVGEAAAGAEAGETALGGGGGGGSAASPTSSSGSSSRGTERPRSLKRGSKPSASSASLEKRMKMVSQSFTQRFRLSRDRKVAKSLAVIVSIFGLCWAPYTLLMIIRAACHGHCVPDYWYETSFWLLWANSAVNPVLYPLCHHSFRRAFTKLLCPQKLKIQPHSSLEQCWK

Molecule `Cc1nc(N2CC[C@H](N3CCC[C@@H]3C)C2)ccc1NC(=O)c1cccc2ccccc12` has a pKa [1] of 9.9.

`Cc1cc(N2CC[C@H](N3CCC[C@@H]3C)C2)ccc1NC(=O)c1cc(C)n(C)n1` showed a pKa [1] of 10.1.

Work on `Cc1cc(C(=O)Nc2ccc(N3CC[C@H](N4CCC[C@@H]4C)C3)cc2C)on1` yielded a pKa [1] of 10.1.

For `CN(C)CCCN1c2ccccc2CCc2ccccc21`, the Activity [2] was “Active”.

With `Cc1cc(N2CC[C@H](N3CCC[C@@H]3C)C2)ccc1NC(=O)c1cc(F)ccc1C` the pKa [1] was 10.1.

In the case of `Cc1cc(N2CC[C@H](N3CCC[C@@H]3C)C2)ccc1NC(=O)c1ccoc1`, the pKa [1] is reported as 10.1.

With `Cc1nc(N2CC[C@H](N3CCC[C@@H]3C)C2)ccc1NC(=O)Cc1ccccc1` the pKa [1] was 9.9.

`Cc1cc(N2CC[C@H](N3CCC[C@@H]3C)C2)ccc1NC(=O)c1ccco1` showed a pKa [1] of 10.1.

Work on `Cc1cccc(C(=O)Nc2ccc(N3CC[C@H](N4CCC[C@@H]4C)C3)cc2C)n1` yielded a Ki [3] of 1.4 nM and a pKa [1] of 10.1.

In the case of `Cc1nc(C(=O)Nc2ccc(N3CC[C@H](N4CCC[C@@H]4C)C3)cc2C)co1`, the pKa [1] is reported as 10.1.

For `Cc1nc(N2CC[C@H](N3CCC[C@@H]3C)C2)ccc1NC(=O)c1ccccc1`, the Ki [3] was 3 nM and the pKa [1] was 9.9.

In the case of `Cc1nc(N2CC[C@H](N3CCC[C@@H]3C)C2)ccc1NS(=O)(=O)c1ccc(F)c(F)c1`, the pKa [1] is reported as 10.

`Cc1cc(C(=O)Nc2ccc(N3CC[C@H](N4CCC[C@@H]4C)C3)cc2C)n[nH]1` gave a pKa [1] of 12.1.
